Here are results for 22 compounds from ChEMBL document CHEMBL3120115, “Synthesis and biological evaluation of 2-oxonicotinonitriles and 2-oxonicotinonitrile based nucleoside analogues” (Eur J Med Chem, 2014).

pEC50: −log10 of the molar value. A value given as a limit tells only on which side of the number the result lay.

In series [1] the test system is Aspergillus viridinutans. Kind of series: Antimicrobial activity against Aspergillus viridinutans at 250 ug/disc after 5 to 7 days by well diffusion method. It is filed as functional. The conditions noted are these: read-out: DIZ. A digest of the protocol:
(§1)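 Well diffusion assay. Bacteria were grown on nutrient agar and fungi on Czapek's-Dox agar; spores were inoculated into sterilized medium, dispersed and poured into plates. Compounds were dissolved in DMF at 250 mg/mL and loaded into 1 cm wells. Plates stood 24 h refrigerated for diffusion, then were incubated at 35 °C for 48 h (bacteria) or 28 °C for 5-7 days (fungi). Inhibition zone diameter was read in mm. DMF-only wells served as negative control.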

Series [2] relates to Escherichia coli. Kind of series: Antimicrobial activity against Escherichia coli at 250 ug/disc after 48 hrs by well diffusion method. It is filed as functional. The conditions noted are these: read-out: DIZ. Summed up:
as §1

The test system of series [3] is Bacillus subtilis. Description: Antimicrobial activity against Bacillus subtilis at 250 ug/disc after 48 hrs by well diffusion method. The conditions noted are these: read-out: DIZ. It is filed as functional. A digest of the protocol:
as §1

The subject of series [4] is Aspergillus niger. Kind of series: Antimicrobial activity against Aspergillus niger at 250 ug/disc after 5 to 7 days by well diffusion method. It is filed as functional. Particulars: read-out: DIZ. A digest of the protocol:
as §1

A short description of series [5]: Selectivity index, ratio of CC50 for cytotoxicity to EC50 for Influenza A virus H5N1. The format is toxicity. Particulars: read-out: Ratio CC50/EC50. A digest of the protocol: (§2)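 CC50 is the concentration at which 50% of cells die, and EC50 is the concentration inhibiting 50% of viral infection. SI is calculated as the CC50/EC50 ratio.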
Series [6] can be described thus: Selectivity index, ratio of CC50 for cytotoxicity to EC50 for Influenza A virus H3N2. The format is toxicity. Particulars: read-out: Ratio CC50/EC50. Summed up:
as §2

A short description of series [7]: Selectivity index, ratio of CC50 for cytotoxicity to EC50 for Influenza B virus. The conditions noted are these: read-out: Ratio CC50/EC50. The format is toxicity. A digest of the protocol: as §2
Series [8] can be described thus: Selectivity index, ratio of CC50 for cytotoxicity to EC50 for HSV2. The conditions noted are these: read-out: Ratio CC50/EC50. The format is toxicity. A digest of the protocol:
as §2

Series [9] is described as follows: Selectivity index, ratio of CC50 for cytotoxicity to EC50 for HSV1. The conditions noted are these: read-out: Ratio CC50/EC50. It is filed as toxicity. A digest of the protocol: as §2
Series [10] relates to Influenza A virus. Kind of series: Antiviral activity against Influenza A virus H5N1 by cytopathy assay. It is filed as functional, organism-based.
Series [11] concerns Influenza B virus. Kind of series: Antiviral activity against Influenza B virus by cytopathy assay. The format is functional, organism-based.
The subject of series [12] is Influenza A virus. Kind of series: Antiviral activity against Influenza A virus H3N2 by cytopathy assay. It is filed as functional, organism-based.
Series [13] deals with West Nile virus. Kind of series: Antiviral activity against West Nile virus by visual/neutral red test. It is filed as functional, organism-based.
Series [14] has as its system SARS-CoV. Description: Antiviral activity against SARS coronavirus by visual/neutral red test. The conditions noted are these: Severe acute respiratory syndrome-related coronavirus. The format is functional, organism-based.
In series [15] the test system is Human alphaherpesvirus 1. Kind of series: Antiviral activity against HSV1 assessed as inhibition of viral infection. It is filed as functional, organism-based.
In series [16] the test system is Human alphaherpesvirus 2. Kind of series: Antiviral activity against HSV2 assessed as inhibition of viral infection. It is filed as functional, organism-based.
The test system of series [17] is Hepatitis C virus. Description: Antiviral activity against Hepatitis C virus assessed as inhibition of viral infection by RNA replicon assay. It is filed as functional, organism-based, Hepacivirus hominis.
Series [18] relates to Hepatitis B virus. Kind of series: Antiviral activity against Hepatitis B virus assessed as inhibition of viral infection by DNA virion assay. The format is functional, organism-based.

For the compound `N#Cc1c(-c2cccs2)cc(-c2cccs2)n([C@@H]2O[C@H](CO)[C@H](O)[C@H](O)[C@H]2O)c1=O`, the zone of inhibition at 250 µg/disc was 8 mm in series [1], 0 mm in series [2] and 4 mm in [3].

In the case of `CC1(C)S[C@@H]2[C@H](NC(=O)[C@H](N)c3ccccc3)C(=O)N2[C@H]1C(=O)O` [AMPICILLIN], the figures for the zone of inhibition at 250 µg/disc in series [2] and in series [3] were 18 mm and 20 mm, respectively.

With `CC(=O)OCCOCn1c(-c2cccs2)cc(-c2cccs2)c(C#N)c1=O`, the zone of inhibition at 250 µg/disc in series [1] came out at 7 mm; in [4] it was 8 mm; in [2], 0 mm; in series [3], 10 mm.

On to `N#Cc1c(-c2ccc(Cl)cc2)cc(-c2ccccn2)n([C@@H]2O[C@H](CO)[C@H](O)[C@H](O)[C@H]2O)c1=O`, for which the zone of inhibition at 250 µg/disc in series [1] was found to be 7 mm; in series [2], 0 mm; in series [3], 2 mm.

As for `CC(=O)OC[C@H]1O[C@@H](n2c(-c3ccccn3)cc(-c3ccc(Cl)cc3)c(C#N)c2=O)[C@H](OC(C)=O)[C@@H](OC(C)=O)[C@H]1OC(C)=O`, the zone of inhibition at 250 µg/disc in series [1] amounted to 5 mm; in series [4], 7 mm; in series [2], 0 mm.

In the case of `CC(C)c1ccc(-c2cc(-c3cccs3)[nH]c(=O)c2C#N)cc1`, the selectivity ratio in [5] is more than 3.1; in series [6], more than 4.5; in series [7], more than 2.2; in series [8], 1; in [9] it was 1. Besides, the negative logarithm of the EC50 (pEC50) in series [10] was 4.49; in [11] it was 4.34; in [12] it was 4.66; in [13] it was less than 5.66; in [14], less than 4.59; in [15], less than 3.52. The figures for the pEC50 in series [16], in series [17] and in series [18] were less than 3.52, less than 4.00 and less than 4.00, respectively.

As for `C[C@@]1(O)[C@H](O)[C@@H](CO)O[C@H]1n1ccc(N)nc1=O`, the pEC50 in [17] is 5.80.

Consider `CC(=O)OC[C@H]1O[C@@H](n2c(-c3cccs3)cc(-c3ccc(C(C)C)cc3)c(C#N)c2=O)[C@H](OC(C)=O)[C@@H](OC(C)=O)[C@@H]1OC(C)=O`, for which the selectivity ratio is 1 in series [5]; more than 3 in [6]; more than 2.2 in series [7]; more than 4.9 in series [8]; more than 4.4 in series [9]. The negative-log EC50 (pEC50) in [10] is 4.49; in series [11] it was 4.40; in [12], 4.48; in series [13], less than 5.33; in series [14], less than 4.00; in [15], 4.17. Besides, the figures for the negative logarithm of the EC50 (pEC50) in series [16], in [17] and in series [18] were 4.22, less than 4.00 and less than 4.00, respectively. In addition, the zone of inhibition at 250 µg/disc was determined as 7 mm in series [1], 0 mm in [2] and 1 mm in series [3].

As for `CC(=O)OC[C@H]1O[C@@H](n2c(-c3cccs3)cc(-c3ccc(C(C)C)cc3)c(C#N)c2=O)[C@H](OC(C)=O)[C@@H](OC(C)=O)[C@H]1OC(C)=O`, the zone of inhibition at 250 µg/disc was 6 mm in [1] and 9 mm in series [4].

For `N#Cc1c(-c2ccc(Cl)cc2)cc(-c2ccccn2)nc1OCCCCO`, the zone of inhibition at 250 µg/disc in [1] turned out to be 5 mm; in series [4], 7 mm; in series [2], 0 mm; in series [3], 2 mm.

Take `N#Cc1c(-c2ccc(Cl)cc2)cc(-c2ccccn2)n(CCCO)c1=O`: the zone of inhibition at 250 µg/disc in series [1] is 9 mm; in series [2] it was 0 mm; in [3], 3 mm.

`CC(=O)OC[C@H]1O[C@@H](n2c(-c3cccs3)cc(-c3cccs3)c(C#N)c2=O)[C@H](OC(C)=O)[C@@H](OC(C)=O)[C@@H]1OC(C)=O`: the selectivity ratio was more than 2.5 in [6], 1 in series [7], less than 4 in series [8] and less than 4 in series [9]. For the same compound, the pEC50 in series [10] is less than 4.00; in series [11], 4.49; in series [12] it was 4.40; in series [13] it was less than 5.52; in series [14] it was less than 4.49; in series [15], less than 4.22. Also, the figures for the negative logarithm of the EC50 (pEC50) in series [16], in series [17] and in series [18] were less than 4.22, less than 4.00 and less than 4.00, respectively. Also, the zone of inhibition at 250 µg/disc in series [1] stood at 6 mm; in [4], 8 mm; in series [2], 0 mm; in series [3] it was 2 mm.

Take `Nc1nc2c(ncn2COCCO)c(=O)[nH]1` [ACYCLOVIR]: the selectivity ratio in [8] is more than 10.4; in [9], more than 30.3. Further, the pEC50 in series [15] was 5.48; in [16], 5.02.

As for `N#Cc1c(-c2cccs2)cc(-c2cccs2)n([C@@H]2O[C@H](CO)[C@@H](O)[C@H](O)[C@H]2O)c1=O`, the zone of inhibition at 250 µg/disc in series [1] turned out to be 6 mm; in series [3], 2 mm.

On to `CC(C)c1ccc(-c2cc(-c3cccs3)n([C@@H]3O[C@H](CO)[C@H](O)[C@H](O)[C@H]3O)c(=O)c2C#N)cc1`, for which the results for the zone of inhibition at 250 µg/disc in series [1], in [2] and in series [3] were 6 mm, 5 mm and 3 mm, respectively.

Regarding `C=CCOc1nc(-c2ccccn2)cc(-c2ccc(Cl)cc2)c1C#N`, the results for the zone of inhibition at 250 µg/disc in series [1], in [2] and in series [3] were 7 mm, 0 mm and 1 mm, respectively.

Consider `CC(=O)OCCCCOc1nc(-c2ccccn2)cc(-c2ccc(Cl)cc2)c1C#N`, for which the zone of inhibition at 250 µg/disc in series [1] amounted to 7 mm; in [4], 9 mm; in series [2], 0 mm; in series [3], 3 mm.

As for `Nc1ccn([C@@H]2CS[C@H](CO)O2)c(=O)n1` [LAMIVUDINE], the negative-log EC50 (pEC50) in series [18] was 7.46.

Turning to `CC(C)c1ccc(-c2cc(-c3cccs3)n([C@@H]3O[C@H](CO)[C@@H](O)[C@H](O)[C@H]3O)c(=O)c2C#N)cc1`, the zone of inhibition at 250 µg/disc in [1] worked out at 8 mm; in [4], 7 mm; in series [2], 0 mm; in series [3] it was 10 mm.

As for `CC1(C)O[C@@H]2C[C@H]3[C@@H]4C[C@H](F)C5=CC(=O)C=C[C@]5(C)[C@@]4(F)[C@@H](O)C[C@]3(C)[C@]2(C(=O)CO)O1` [FLUOCINOLONE ACETONIDE], the zone of inhibition at 250 µg/disc in series [1] worked out at 31 mm; in series [4], 22 mm.

For `CN(C)C=O` [DIMETHYLFORMAMIDE], the zone of inhibition at 250 µg/disc in series [1], in [4], in [2] and in series [3] was 0 mm each time.

Regarding `CC(C)c1ccc(-c2cc(-c3cccs3)n(COCCO)c(=O)c2C#N)cc1`, the zone of inhibition at 250 µg/disc in series [1] amounted to 6 mm; in series [4], 7 mm; in series [2], 0 mm; in series [3], 23 mm.
